Test results as given in ChEMBL document CHEMBL1153264, “(1,2,3-Triazol-4-yl)benzenamines: synthesis and activity against VEGF receptors 1 and 2” (Bioorg Med Chem Lett, 2009).
Active and inactive are the calls of the source. The calls are words filed in the database; no cut-off is given here.

Experiments:
[1] = molecular target: T1, Vascular endothelial growth factor receptor 2 (Homo sapiens, UniProt P35968); experiment: Inhibition of VEGFR2 by HTRF assay in presence of 2 uM ATP
In short: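 HTRF kinase assay with KDR enzyme (3–4 ng) and biotinylated pGAT substrate. ATP added to start, 45 min at RT. Stopped with EDTA/KF buffer plus Eu-cryptate anti-phosphotyrosine antibody, 2 h RT, then HTRF read. IC50 from 10-point log concentration curves, mean of at least two duplicate runs.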

[2] = molecular target: Vascular endothelial growth factor receptor 1 (Homo sapiens, UniProt P17948); experiment: Inhibition of VEGFR1 by HTRF assay
[3] = molecular target: T1, Vascular endothelial growth factor receptor 2; experiment: Inhibition of VEGF-induced phosphorylation of VEGFR2 by cell-based ELISA
[4] = molecular target: Insulin-like growth factor 1 receptor (Homo sapiens) (UniProt P08069); experiment: Inhibition of IGF1R at 10 uM
[5] = molecular target: Insulin receptor (Homo sapiens) (UniProt P06213); experiment: Inhibition of IR at 10 uM
[6] = molecular target: Fibroblast growth factor receptor 1 (Homo sapiens) (UniProt P11362); experiment: Inhibition of FGFR1 at 10 uM
[7] = molecular target: Receptor-type tyrosine-protein kinase FLT3 (Homo sapiens) (UniProt P36888); experiment: Inhibition of Flt3 at 10 uM
[8] = molecular target: Epidermal growth factor receptor (Homo sapiens) (UniProt P00533); experiment: Inhibition of EGFR at 10 uM
[9] = molecular target: Receptor tyrosine-protein kinase erbB-2 (Homo sapiens) (UniProt P04626); experiment: Inhibition of ErbB2 at 10 uM
[10] = molecular target: Hepatocyte growth factor receptor (Homo sapiens) (UniProt P08581); experiment: Inhibition of c-Met at 10 uM
[11] = molecular target: Macrophage-stimulating protein receptor (Homo sapiens) (UniProt Q04912); experiment: Inhibition of Ron at 10 uM
[12] = Inhibition of PKA at 10 uM
[13] = molecular target: Glycogen synthase kinase-3 beta (Homo sapiens) (UniProt P49841); experiment: Inhibition of GSK3-beta at 10 uM
[14] = molecular target: Bcr/Abl fusion protein (Homo sapiens) (UniProt P00519+P11274); experiment: Inhibition of Bcr-Abl at 10 uM; type: protein assay
[15] = Inhibition of Bcr-Abl T315 mutant at 10 uM
[16] = molecular target: Cyclin-dependent kinase 1 (Homo sapiens) (UniProt P06493); experiment: Inhibition of Cdk1 at 10 uM
[17] = molecular target: Cyclin-dependent kinase 2 (Homo sapiens) (UniProt P24941); experiment: Inhibition of Cdk2 at 10 uM
[18] = molecular target: Proto-oncogene tyrosine-protein kinase Src (Homo sapiens) (UniProt P12931); experiment: Inhibition of Src at 10 uM
[19] = molecular target: T2, Aurora kinase A (Homo sapiens) (UniProt O14965); experiment: Inhibition of Aurora A at 10 uM
T2 sequence (whole entry): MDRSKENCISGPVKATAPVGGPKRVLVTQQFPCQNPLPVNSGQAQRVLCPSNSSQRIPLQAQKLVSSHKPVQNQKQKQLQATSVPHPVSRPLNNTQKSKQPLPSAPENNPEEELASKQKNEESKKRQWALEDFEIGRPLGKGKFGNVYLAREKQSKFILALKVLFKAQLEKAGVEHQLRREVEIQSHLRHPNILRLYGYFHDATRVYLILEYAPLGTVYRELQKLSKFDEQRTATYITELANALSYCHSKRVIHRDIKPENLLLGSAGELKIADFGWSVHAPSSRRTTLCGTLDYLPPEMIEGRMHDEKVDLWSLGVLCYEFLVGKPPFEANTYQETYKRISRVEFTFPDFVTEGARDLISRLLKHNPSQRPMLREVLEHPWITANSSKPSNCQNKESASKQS

[20] = molecular target: Aurora kinase B (Homo sapiens) (UniProt Q96GD4); experiment: Inhibition of Aurora B at 10 uM
[21] = molecular target: Serine/threonine-protein kinase PLK1 (Homo sapiens) (UniProt P53350); experiment: Inhibition of Plk1 at 10 uM
Chain of Serine/threonine-protein kinase PLK1 (Homo sapiens) (P53350 whole entry): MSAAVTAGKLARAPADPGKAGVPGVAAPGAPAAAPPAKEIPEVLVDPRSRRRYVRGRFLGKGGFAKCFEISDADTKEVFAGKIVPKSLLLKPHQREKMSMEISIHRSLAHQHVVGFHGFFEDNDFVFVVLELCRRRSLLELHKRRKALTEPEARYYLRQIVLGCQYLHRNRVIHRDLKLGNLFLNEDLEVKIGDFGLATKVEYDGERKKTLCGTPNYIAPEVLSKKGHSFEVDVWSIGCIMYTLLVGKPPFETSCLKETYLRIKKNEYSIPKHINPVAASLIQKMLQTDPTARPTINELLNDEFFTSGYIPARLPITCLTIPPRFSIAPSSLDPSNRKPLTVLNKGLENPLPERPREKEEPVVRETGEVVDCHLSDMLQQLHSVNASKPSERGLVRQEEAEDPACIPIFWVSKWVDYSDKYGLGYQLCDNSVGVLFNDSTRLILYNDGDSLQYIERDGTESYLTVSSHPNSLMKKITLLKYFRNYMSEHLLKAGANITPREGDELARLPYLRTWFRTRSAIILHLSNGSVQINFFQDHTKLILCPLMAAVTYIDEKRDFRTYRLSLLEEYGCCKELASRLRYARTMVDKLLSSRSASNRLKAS

Chain of Macrophage-stimulating protein receptor (Homo sapiens) (Q04912 25-304 limits assumed): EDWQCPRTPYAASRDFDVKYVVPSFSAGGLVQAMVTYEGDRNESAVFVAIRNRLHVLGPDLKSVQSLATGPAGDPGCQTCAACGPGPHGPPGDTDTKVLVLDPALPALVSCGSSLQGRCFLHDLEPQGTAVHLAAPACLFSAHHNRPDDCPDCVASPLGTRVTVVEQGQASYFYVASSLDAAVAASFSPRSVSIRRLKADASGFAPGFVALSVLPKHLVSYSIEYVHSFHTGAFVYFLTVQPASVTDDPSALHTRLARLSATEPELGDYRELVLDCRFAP
Chain of Macrophage-stimulating protein receptor (Homo sapiens) (Q04912 310-1400 limits assumed): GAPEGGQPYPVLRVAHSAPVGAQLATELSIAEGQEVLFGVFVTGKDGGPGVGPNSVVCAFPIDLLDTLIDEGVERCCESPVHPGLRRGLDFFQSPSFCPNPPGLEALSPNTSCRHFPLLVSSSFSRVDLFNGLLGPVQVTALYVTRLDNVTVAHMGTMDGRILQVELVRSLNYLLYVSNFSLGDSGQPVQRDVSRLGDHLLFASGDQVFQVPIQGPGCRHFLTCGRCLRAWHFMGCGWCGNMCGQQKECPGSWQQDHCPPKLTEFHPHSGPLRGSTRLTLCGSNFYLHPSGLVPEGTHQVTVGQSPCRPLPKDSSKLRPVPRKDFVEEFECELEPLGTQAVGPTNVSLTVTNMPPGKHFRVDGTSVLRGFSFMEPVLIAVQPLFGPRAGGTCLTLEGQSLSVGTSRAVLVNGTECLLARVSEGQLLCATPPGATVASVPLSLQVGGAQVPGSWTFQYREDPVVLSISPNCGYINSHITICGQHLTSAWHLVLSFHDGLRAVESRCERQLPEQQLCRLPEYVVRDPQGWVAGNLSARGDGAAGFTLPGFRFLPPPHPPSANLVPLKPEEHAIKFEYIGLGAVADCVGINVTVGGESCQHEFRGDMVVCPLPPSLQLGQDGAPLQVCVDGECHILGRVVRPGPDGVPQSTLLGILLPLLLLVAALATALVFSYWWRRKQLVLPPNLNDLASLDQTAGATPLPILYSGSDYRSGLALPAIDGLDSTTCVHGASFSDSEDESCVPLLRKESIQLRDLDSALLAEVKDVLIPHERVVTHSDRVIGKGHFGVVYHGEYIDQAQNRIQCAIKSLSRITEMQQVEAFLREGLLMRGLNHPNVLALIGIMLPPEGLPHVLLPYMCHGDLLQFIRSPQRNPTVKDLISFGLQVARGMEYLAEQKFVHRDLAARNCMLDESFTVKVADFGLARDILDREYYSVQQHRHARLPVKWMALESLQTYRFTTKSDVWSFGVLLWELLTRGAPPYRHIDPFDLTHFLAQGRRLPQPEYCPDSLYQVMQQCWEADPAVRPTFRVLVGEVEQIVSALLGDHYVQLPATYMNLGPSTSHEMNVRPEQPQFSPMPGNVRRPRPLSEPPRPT
Chain of Cyclin-dependent kinase 1 (Homo sapiens) (P06493 whole entry, looked up): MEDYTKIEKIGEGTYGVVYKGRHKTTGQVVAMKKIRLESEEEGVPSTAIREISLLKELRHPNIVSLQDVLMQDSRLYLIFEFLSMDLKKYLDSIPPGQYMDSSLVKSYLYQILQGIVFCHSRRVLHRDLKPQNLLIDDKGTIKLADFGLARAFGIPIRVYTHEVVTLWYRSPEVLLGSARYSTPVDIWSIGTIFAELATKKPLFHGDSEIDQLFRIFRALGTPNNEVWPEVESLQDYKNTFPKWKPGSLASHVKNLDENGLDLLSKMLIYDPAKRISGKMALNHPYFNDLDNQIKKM
Chain of Vascular endothelial growth factor receptor 1 (P17948 whole entry): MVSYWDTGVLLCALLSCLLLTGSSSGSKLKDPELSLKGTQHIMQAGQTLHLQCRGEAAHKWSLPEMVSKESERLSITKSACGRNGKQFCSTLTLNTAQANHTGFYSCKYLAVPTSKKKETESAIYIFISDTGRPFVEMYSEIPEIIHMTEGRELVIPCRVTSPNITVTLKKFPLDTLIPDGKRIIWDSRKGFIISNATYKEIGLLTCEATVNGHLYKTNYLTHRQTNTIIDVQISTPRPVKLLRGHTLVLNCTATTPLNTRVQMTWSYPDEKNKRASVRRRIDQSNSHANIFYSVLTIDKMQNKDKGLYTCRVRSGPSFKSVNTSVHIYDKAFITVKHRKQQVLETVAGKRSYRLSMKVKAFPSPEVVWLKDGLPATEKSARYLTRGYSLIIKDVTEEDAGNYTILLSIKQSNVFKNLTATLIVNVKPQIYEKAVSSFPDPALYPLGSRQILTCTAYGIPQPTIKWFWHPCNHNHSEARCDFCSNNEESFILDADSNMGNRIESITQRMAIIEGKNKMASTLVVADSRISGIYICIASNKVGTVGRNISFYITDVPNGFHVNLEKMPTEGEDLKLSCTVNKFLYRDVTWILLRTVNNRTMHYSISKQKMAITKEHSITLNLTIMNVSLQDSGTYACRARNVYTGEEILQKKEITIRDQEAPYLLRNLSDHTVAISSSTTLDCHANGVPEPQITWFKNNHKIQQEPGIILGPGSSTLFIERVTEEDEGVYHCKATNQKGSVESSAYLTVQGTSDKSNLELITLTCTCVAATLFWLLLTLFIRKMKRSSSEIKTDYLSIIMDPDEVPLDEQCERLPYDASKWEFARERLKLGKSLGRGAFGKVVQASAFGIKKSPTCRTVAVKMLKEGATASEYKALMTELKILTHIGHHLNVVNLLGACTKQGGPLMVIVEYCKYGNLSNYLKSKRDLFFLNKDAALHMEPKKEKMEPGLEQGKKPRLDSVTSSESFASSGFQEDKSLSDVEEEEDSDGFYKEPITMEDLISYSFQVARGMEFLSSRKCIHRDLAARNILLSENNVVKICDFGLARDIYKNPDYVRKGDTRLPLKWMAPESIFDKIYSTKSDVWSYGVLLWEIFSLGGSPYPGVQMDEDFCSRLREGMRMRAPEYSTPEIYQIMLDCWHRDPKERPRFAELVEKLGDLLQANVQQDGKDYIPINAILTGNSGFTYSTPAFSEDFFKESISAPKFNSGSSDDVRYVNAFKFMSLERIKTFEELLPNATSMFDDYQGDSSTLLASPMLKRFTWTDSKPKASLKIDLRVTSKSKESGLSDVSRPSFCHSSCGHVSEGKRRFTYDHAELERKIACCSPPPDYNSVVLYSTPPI
Chain of Insulin receptor (Homo sapiens) (P06213 28-758 limits assumed): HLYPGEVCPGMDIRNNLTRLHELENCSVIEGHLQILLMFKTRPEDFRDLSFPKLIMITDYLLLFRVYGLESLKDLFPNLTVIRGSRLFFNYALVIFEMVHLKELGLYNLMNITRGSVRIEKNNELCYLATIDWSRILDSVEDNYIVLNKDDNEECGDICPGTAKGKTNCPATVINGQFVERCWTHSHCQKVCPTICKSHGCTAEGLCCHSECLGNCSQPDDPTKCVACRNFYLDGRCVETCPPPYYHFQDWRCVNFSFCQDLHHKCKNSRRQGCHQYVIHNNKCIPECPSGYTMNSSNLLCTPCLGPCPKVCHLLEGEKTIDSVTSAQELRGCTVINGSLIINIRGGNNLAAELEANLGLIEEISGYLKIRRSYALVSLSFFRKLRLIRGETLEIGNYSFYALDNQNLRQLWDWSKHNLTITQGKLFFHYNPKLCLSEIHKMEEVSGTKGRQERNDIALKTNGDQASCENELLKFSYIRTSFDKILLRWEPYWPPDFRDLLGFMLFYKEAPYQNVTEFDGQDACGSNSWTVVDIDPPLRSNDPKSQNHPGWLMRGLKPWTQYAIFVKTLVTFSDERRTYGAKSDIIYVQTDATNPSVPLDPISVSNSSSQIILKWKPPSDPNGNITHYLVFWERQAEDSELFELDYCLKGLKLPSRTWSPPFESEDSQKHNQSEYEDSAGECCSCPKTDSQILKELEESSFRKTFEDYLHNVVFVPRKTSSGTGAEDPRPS
Chain of Insulin receptor (Homo sapiens) (P06213 763-1382 limits assumed): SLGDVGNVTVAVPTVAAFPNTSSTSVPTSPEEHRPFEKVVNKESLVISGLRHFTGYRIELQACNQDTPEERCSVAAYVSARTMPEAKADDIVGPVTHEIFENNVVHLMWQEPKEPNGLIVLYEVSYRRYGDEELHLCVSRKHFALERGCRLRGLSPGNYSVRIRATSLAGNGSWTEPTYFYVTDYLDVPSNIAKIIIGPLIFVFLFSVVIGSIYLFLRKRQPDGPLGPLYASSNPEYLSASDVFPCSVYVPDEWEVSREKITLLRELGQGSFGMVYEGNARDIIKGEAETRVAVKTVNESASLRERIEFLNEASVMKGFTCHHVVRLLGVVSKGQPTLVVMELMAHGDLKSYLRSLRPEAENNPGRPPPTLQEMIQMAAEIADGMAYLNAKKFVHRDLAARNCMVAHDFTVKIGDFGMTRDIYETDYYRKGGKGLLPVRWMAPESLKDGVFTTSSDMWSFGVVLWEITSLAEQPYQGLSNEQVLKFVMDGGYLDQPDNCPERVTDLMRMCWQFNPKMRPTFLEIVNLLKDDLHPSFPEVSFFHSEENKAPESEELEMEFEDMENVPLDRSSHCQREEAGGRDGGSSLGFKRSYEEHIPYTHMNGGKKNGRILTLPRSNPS

SMILES | IC50 [1] | IC50 [2] | inhibition [4] | inhibition [5] | inhibition [6] | inhibition [7] | inhibition [8] | inhibition [9] | inhibition [10] | inhibition [11] | inhibition [12] | inhibition [13] | inhibition [14] | inhibition [15] | inhibition [16] | inhibition [17] | inhibition [18] | inhibition [19] | inhibition [20] | inhibition [21] | also measured
Cc1cc(-n2cc(-c3ccccc3NCc3ccncc3)nn2)ccc1C(F)(F)F | 980 nM | 860 nM | < 30% | < 30% | < 30% | < 30% | < 30% | < 30% | < 30% | < 30% | < 30% | < 30% | < 30% | < 30% | < 30% | < 30% | < 30% | < 30% | < 30% | < 30% | IC50 [3]: 2020 nM
O=C(Nc1cccc(Cl)c1)c1nn[nH]c1NCc1ccncc1 | 5000 nM |  |  |  |  |  |  |  |  |  |  |  |  |  |  |  |  |  |  |  | Activity [3]: inactive
O=C(Nc1ccc(C(F)(F)F)cc1)c1[nH]nnc1NCc1ccncc1 | > 10000 nM | > 10000 nM |  |  |  |  |  |  |  |  |  |  |  |  |  |  |  |  |  |  | 
O=C(Nc1ccc(Cl)cc1)c1nn[nH]c1NCc1ccncc1 | > 10000 nM | > 10000 nM |  |  |  |  |  |  |  |  |  |  |  |  |  |  |  |  |  |  | 
c1ccc(-c2cn(-c3ccc4ccccc4n3)nn2)c(NCc2ccncc2)c1 | 770 nM | 640 nM | < 30% | < 30% | < 30% | < 30% | < 30% | < 30% | < 30% | < 30% | < 30% | < 30% | < 30% | < 30% | < 30% | < 30% | < 30% | < 30% | < 30% | < 30% | IC50 [3]: 1190 nM
CC(C)(C)c1ccc(-n2cc(-c3ccccc3NCc3ccncc3)nn2)cc1 | 610 nM | 530 nM | < 30% | < 30% | < 30% | < 30% | < 30% | < 30% | < 30% | < 30% | < 30% | < 30% | < 30% | < 30% | < 30% | < 30% | < 30% | < 30% | < 30% | < 30% | IC50 [3]: 1630 nM
FC(F)(F)c1ccc(-n2cc(-c3ccccc3NCc3ccncc3)nn2)cc1Cl | 930 nM | 1130 nM | < 30% | < 30% | < 30% | < 30% | < 30% | < 30% | < 30% | < 30% | < 30% | < 30% | < 30% | < 30% | < 30% | < 30% | < 30% | < 30% | < 30% | < 30% | IC50 [3]: 2920 nM
Clc1ccc(-n2cc(-c3ccccc3NCc3ccncc3)nn2)cc1Cl | 630 nM | 650 nM | < 30% | < 30% | < 30% | < 30% | < 30% | < 30% | < 30% | < 30% | < 30% | < 30% | < 30% | < 30% | < 30% | < 30% | < 30% | < 30% | < 30% | < 30% | IC50 [3]: 1470 nM
Clc1cccc(-n2cc(-c3ccccc3NCc3ccc4c(c3)OCO4)nn2)c1 | > 10000 nM | > 10000 nM | < 30% | < 30% | < 30% | < 30% | < 30% | < 30% | < 30% | < 30% | < 30% | < 30% | < 30% | < 30% | < 30% | < 30% | < 30% | < 30% | < 30% | < 30% | IC50 [3]: > 10000 nM
FC(F)(F)c1cccc(-n2cc(-c3ccccc3NCc3cccnc3)nn2)c1 | > 10000 nM | > 10000 nM | < 30% | < 30% | < 30% | < 30% | < 30% | < 30% | < 30% | < 30% | < 30% | < 30% | < 30% | < 30% | < 30% | < 30% | < 30% | < 30% | < 30% | < 30% | IC50 [3]: > 10000 nM
Clc1cccc(-n2cc(-c3ccccc3NCc3ccnc4ccccc34)nn2)c1 | 190 nM | 170 nM | < 30% | < 30% | < 30% | < 30% | < 30% | < 30% | < 30% | < 30% | < 30% | < 30% | < 30% | < 30% | < 30% | < 30% | < 30% | < 30% | < 30% | < 30% | IC50 [3]: 270 nM
O=C(Nc1cccc(C(F)(F)F)c1)c1nn[nH]c1NCc1ccncc1 | 5000 nM |  |  |  |  |  |  |  |  |  |  |  |  |  |  |  |  |  |  |  | Activity [3]: inactive
FC(F)(F)c1cccc(-n2cc(-c3ccccc3NCc3ccc4c(c3)OCO4)nn2)c1 | > 10000 nM | > 10000 nM | < 30% | < 30% | < 30% | < 30% | < 30% | < 30% | < 30% | < 30% | < 30% | < 30% | < 30% | < 30% | < 30% | < 30% | < 30% | < 30% | < 30% | < 30% | IC50 [3]: > 10000 nM
FC(F)(F)c1cc(-n2cc(-c3ccccc3NCc3ccncc3)nn2)ccc1Cl | 440 nM | 510 nM | < 30% | < 30% | < 30% | < 30% | < 30% | < 30% | < 30% | < 30% | < 30% | < 30% | < 30% | < 30% | < 30% | < 30% | < 30% | < 30% | < 30% | < 30% | IC50 [3]: 780 nM
FC(F)(F)c1cccc(-n2cc(-c3ccccc3NCc3ccnc4ccccc34)nn2)c1 | 160 nM | 210 nM | < 30% | < 30% | < 30% | < 30% | < 30% | < 30% | < 30% | < 30% | < 30% | < 30% | < 30% | < 30% | < 30% | < 30% | < 30% | < 30% | < 30% | < 30% | IC50 [3]: 310 nM
Fc1ccc(CNc2ccccc2-c2cn(-c3cccc(Cl)c3)nn2)cc1F |  |  | < 30% | < 30% | < 30% | < 30% | < 30% | < 30% | < 30% | < 30% | < 30% | < 30% | < 30% | < 30% | < 30% | < 30% | < 30% | < 30% | < 30% | < 30% | 
